Experimental data from ChEMBL document CHEMBL3098012, “A novel tamoxifen derivative, ridaifen-F, is a nonpeptidic small-molecule proteasome inhibitor” (Eur J Med Chem, 2014).
Calls of active or inactive are those of the source. The calls are words filed in the database; no cut-off is given here.

Columns and labels:
[1] = target: T1, Proteasome component C5 (Homo sapiens) (UniProt P20618); assay: Inhibition of biotin-labeled belactosin A binding to human 20S proteasome beta 1 subunit at 10 uM preincubated for 1 hr followed by biotin-labeled belactosin A treatment measured after 1 hr by Western blotting analysis
T1 sequence (whole entry): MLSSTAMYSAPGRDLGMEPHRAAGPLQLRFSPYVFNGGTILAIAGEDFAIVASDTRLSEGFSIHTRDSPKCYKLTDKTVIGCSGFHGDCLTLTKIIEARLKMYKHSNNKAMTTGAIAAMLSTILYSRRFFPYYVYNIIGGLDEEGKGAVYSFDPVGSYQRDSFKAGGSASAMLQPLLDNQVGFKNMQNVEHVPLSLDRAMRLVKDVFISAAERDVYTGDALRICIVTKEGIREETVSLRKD
Method in brief: (§1)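 Purified human 20S proteasome preincubated 1 h at 37 °C with varying compound levels, then biotin-belactosin A added to 1 µM for a further 1 h. Proteins separated by SDS-PAGE, blotted to PVDF, milk-blocked; biotin-labelled subunits detected with streptavidin-HRP and ECL.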

[2] = system: HeLa; assay: Induction of apoptosis in human HeLa cells assessed as caspase 3 cleavage at 1 to 30 uM after 24 hrs by Western blotting analysis; assay type: functional, cell-based
[3] = organism: Homo sapiens; assay: Inhibition of calpain (unknown origin) at >10 uM
[4] = system: HeLa; assay: Induction of apoptosis in human HeLa cells assessed as PARP cleavage after 24 hrs by Western blotting analysis; assay type: functional, cell-based
Method in brief: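 HeLa cells seeded 4×10^5 cells/well, incubated 24 h with varying compound concentrations; PARP cleavage detected in lysates by Western blotting.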

[5] = system: HeLa; assay: Cell cycle arrest in human HeLa cells assessed as accumulation at sub G1 phase at 10 uM after 24 hrs by propidium iodide staining-based flow cytometric analysis (reference value: 2.2%); assay type: functional
[6] = target: T2, Proteasome Macropain subunit MB1 (Homo sapiens, UniProt P28074); assay: Noncompetitive inhibition of chymotrypsin-like activity of human 20S proteasome beta 5 subunit assessed as hydrolysis of succinyl-LLVY-AMC fluorogenic substrate Lineweaver-Burk plot analysis
T2 sequence (P28074 whole entry): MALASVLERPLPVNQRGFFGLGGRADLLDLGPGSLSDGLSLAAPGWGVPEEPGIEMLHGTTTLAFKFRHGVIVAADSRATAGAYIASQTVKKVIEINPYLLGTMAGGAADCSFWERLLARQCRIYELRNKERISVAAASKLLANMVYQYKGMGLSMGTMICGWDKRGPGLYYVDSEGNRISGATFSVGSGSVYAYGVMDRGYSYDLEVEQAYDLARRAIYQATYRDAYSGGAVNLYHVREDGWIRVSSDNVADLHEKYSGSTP

[7] = target: T1, Proteasome component C5 (Homo sapiens); assay: Inhibition of biotin-labeled belactosin A binding to human 20S proteasome beta 1 subunit preincubated for 1 hr followed by biotin-labeled belactosin A treatment measured after 1 hr by Western blotting analysis; method in brief: as §1
[8] = organism: Homo sapiens; assay: Inhibition of cathepsin (unknown origin) at >10 uM
[9] = system: HL-60; assay: Cytotoxicity against […] human HL60 cells after 48 hrs by MTT assay; assay type: functional; details: HL-60, 48 h
Method in brief: (§2)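 HEK293 (DMEM) or HL-60 (IMDM) cells, each with 10% FBS plus penicillin/streptomycin, seeded 5×10^3 cells/well in duplicate. Exposed 48 h to compound at […]. MTT reduction read as 560/750 nm absorbance ratio after HCl/2-propanol extraction. CyT50 from inhibition curve; means of triplicate.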

[10] = system: HeLa; assay: Cell cycle arrest in human HeLa cells assessed as accumulation at sub G1 phase at 60 uM after 24 hrs by propidium iodide staining-based flow cytometric analysis (reference value: 2.2%); assay type: functional
[11] = target: T3, Proteasome Macropain subunit MB1 (Homo sapiens) (UniProt P28074); assay: Inhibition of biotin-labeled belactosin A binding to human 20S proteasome beta 5 subunit at 100 uM preincubated for 1 hr followed by biotin-labeled belactosin A treatment measured after 1 hr by Western blotting analysis; method in brief: as §1
T3 sequence (whole entry): T2 sequence (P28074 whole entry)

[12] = target: T2, Proteasome Macropain subunit MB1; assay: Inhibition of chymotrypsin-like activity of human 20S proteasome beta 5 subunit assessed as hydrolysis of succinyl-LLVY-AMC fluorogenic substrate measured for 1 hr by fluorometric analysis
Method in brief: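 Purified human 20S proteasome (0.1 µg) incubated at 37 °C with 50 µM succinyl-LLVY-AMC (CT-L) or 20 µM Z-LLE-AMC (PGPH) and compound at 0.01–10 µM in 25 mM HEPES, 0.5 mM EDTA, 0.03% SDS. IC50 taken from inhibition curve; means of three experiments.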

[13] = Cytotoxicity against ER-negative HEK293 cells after 48 hrs by MTT assay; assay type: cell-based; details: human; method in brief: as §2
[14] = target: T3, Proteasome Macropain subunit MB1 (Homo sapiens); assay: Inhibition of biotin-labeled belactosin A binding to human 20S proteasome beta 5 subunit at 1 to 100 uM preincubated for 1 hr followed by biotin-labeled belactosin A treatment measured after 1 hr by Western blotting analysis; method in brief: as §1
[15] = system: HeLa; assay: Inhibition of proteasome in human HeLa cells assessed as accumulation of ubiquitinated proteins at 30 uM after 24 hrs by Western blotting analysis; assay type: cell-based
Method in brief: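 HeLa cells, 4×10^5 cells/well, treated 24 h with compound; vehicle control 0.25% DMSO. Lysed in Tris–HCl/2% SDS/glycerol buffer with protease and phosphatase inhibitors; 30 µg protein run on SDS-PAGE, PVDF blot probed with anti-ubiquitin (1:200), actin as loading reference, HRP secondary, ECL detection.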

[16] = Inhibition of chymotrypsin-like activity of Saccharomyces cerevisiae 20S proteasome beta 5 subunit

In the case of `CCC(=C(c1ccc(OCCN2CCCCCC2)cc1)c1ccc(OCCN2CCCCCC2)cc1)c1ccccc1`, the inhibition [1] is reported as “Active”, the Activity [2] is reported as “Active” and the inhibition [3] is reported as “inactive”. The Activity [4] was “Dose-dependent effect”, the Activity [5] was 3.4% and the Ki [6] was 580 nM. The inhibition [7] was “Dose-dependent effect”, the inhibition [8] was “inactive” and the CC50 [9] was 3420 nM. The Activity [10] was 4.7%, the inhibition [11] was “Active” and the IC50 [12] was 640 nM. For the same molecule, the CC50 at 48 h [13] was 4380 nM, the inhibition [14] was “Active” and the inhibition [15] was “Active”. It also gave an IC50 [16] of 1800 nM.
